Assay results as given in ChEMBL document CHEMBL1127424, “7-azetidinylquinolones as antibacterial agents. 2. Synthesis and biological activity of 7-(2,3-disubstituted-1-azetidinyl)-4-oxoquinoline- and -1,8-naphthyridine-3-carboxylic acids. Properties and structure-activity relationships of quinolones with an azetidine moiety” (J Med Chem, 1994).
Values after ≈ are worked out from the molar mass of the structure shown.

How the values were obtained:
Klebsiella pneumoniae = experiment: In vitro minimum inhibitory concentration to inhibit Klebsiella pneumoniae ATCC 10031; assay type: functional
In short: (§1)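 Serial 2-fold agar dilution in Mueller Hinton medium, run alongside a reference quinolone. Inoculum adjusted to 10⁸ cfu/mL; compound range 0.007–16 μg/mL.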

[1] = test system: Staphylococcus epidermidis; experiment: In vitro minimum inhibitory concentration for Staphylococcus epidermidis ATCC 155-1; assay type: functional; in short: as §1
Bacillus cereus = experiment: In vitro minimum inhibitory concentration for Bacillus cereus ATCC 11778; assay type: functional; in short: as §1
Escherichia coli = experiment: In vitro minimum inhibitory concentration for Escherichia coli ATCC 10799; assay type: functional; in short: as §1
Pseudomonas aeruginosa = experiment: In vitro minimum inhibitory concentration for Pseudomonas aeruginosa ATCC 10145; assay type: functional; in short: as §1
Morganella morganii = experiment: In vitro minimum inhibitory concentration for Morganella morganii ATCC 8019; assay type: functional; in short: as §1
Staphylococcus aureus = experiment: In vitro minimum inhibitory concentration for Staphylococcus aureus ATCC 25178; assay type: functional; in short: as §1
Proteus vulgaris = experiment: In vitro minimum inhibitory concentration for Proteus vulgaris ATCC 8427; assay type: functional; in short: as §1
Enterococcus faecalis = experiment: In vitro minimum inhibitory concentration for Streptococcus faecalis ATCC 10541; assay type: functional; in short: as §1
Enterobacter cloacae = experiment: In vitro minimum inhibitory concentration for Enterobacter cloacae ATCC 23355; assay type: functional
Bacillus subtilis = experiment: In vitro minimum inhibitory concentration for Bacillus subtilis ATCC 6633; assay type: functional; in short: as §1
[2] = HPLC capacity factor (k'); assay type: ADME
In short: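 Ion-pair reversed-phase HPLC on ODS-2 (10 μm) at 45 °C. Mobile phase: 10 mM sodium heptanesulfonate plus 50 mM KH2PO4 (pH 3.5)–methanol 45:55, 1 mL/min. Samples at 100 μg/mL in DMF, injected in duplicate, UV 280 nm. k' = (tR − t0)/t0.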

[3] = Solubility (buffer pH 7.4); assay type: physicochemical; conditions: read-out: S
In short: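 Excess solid shaken in 0.05 M phosphate buffer pH 7.4 for 24 h at 25 °C. Suspension filtered through 0.22 μm, discarding the first portion. Filtrate diluted in 0.1 N HCl or 0.1 N NaOH and read by UV at the compound's absorbance maximum.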

[4] = AUC (0-4 hr) ug/ml/h; assay type: ADME, cell-free; set-up: time < 4 hr; concentration or dose not given beside the values; conditions: plasma
In short: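 Mice dosed once orally at 50 mg/kg; blood taken from groups of six mice at 0.5, 1, 2 and 4 h. Serum drug assayed by disk agar diffusion bioassay (Bacillus subtilis ATCC 6633 on Seed Agar, 37 °C, 18 h), giving total activity.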

[5] = Measured ionization constant (pKa); assay type: physicochemical; conditions: read-out: pKa1
In short: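 Spectrophotometric titration at 20 ± 1 °C, 0.1 M ionic strength, pH varied with H2SO4 or NaOH made up in the compound stock. Absorbance followed at compound-specific wavelengths chosen from 200–400 nm scans. pKa1 and pKa2 taken as the inflection points of the two-step absorbance vs pH curve.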

Mus musculus [6] = experiment: Evaluation of efficacy on systemic infections Escherichia coli HM-42, after oral administration in mice; assay type: functional
In short: (§2)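 Single oral dose given immediately after infection, one of four doses per group, chosen from in vitro activity. Survival scored after one week. ED50 (total mg/kg protecting 50%) interpolated from survival rates.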

Mus musculus [7] = experiment: Evaluation of efficacy on systemic infections Pseudomonas aeruginosa HS-116, after oral administration in mice; assay type: functional; in short: as §2
Mus musculus [8] = experiment: Evaluation of efficacy on systemic infections Staphylococcus aureus HS-93, after oral administration in mice; assay type: functional; in short: as §2

Row | SMILES | MIC (Klebsiella pneumoniae) [µg/mL] | MIC [1] [µg/mL] | MIC (Bacillus cereus) [µg/mL] | MIC (Escherichia coli) [µg/mL] | MIC (Pseudomonas aeruginosa) [µg/mL] | MIC (Morganella morganii) [µg/mL] | MIC (Staphylococcus aureus) [µg/mL] | MIC (Proteus vulgaris) [µg/mL] | MIC (Enterococcus faecalis) [µg/mL] | MIC (Enterobacter cloacae) [µg/mL] | MIC (Bacillus subtilis) [µg/mL] | Log k' [2] | solubility [3] [µg/mL] | AUC [4] [ng·h/mL] | pKa [5] | ED50 (Mus musculus [6]) [mg/kg] | ED50 (Mus musculus [7]) [mg/kg] | ED50 (Mus musculus [8]) [mg/kg]
1 | C[C@H]1[C@H](N)CN1c1c(F)cc2c(=O)c(C(=O)O)cn(C(C)(C)C)c2c1F | 0.06 (≈ 0.164 µM) | 0.25 (≈ 0.684 µM) | 0.25 (≈ 0.684 µM) | 0.25 (≈ 0.684 µM) | 2 (≈ 5.47 µM) | 0.25 (≈ 0.684 µM) | 0.25 (≈ 0.684 µM) | 0.25 (≈ 0.684 µM) | 0.5 (≈ 1.37 µM) | 0.25 (≈ 0.684 µM) | 0.06 (≈ 0.164 µM) | 0.262 | – | – | – | – | – | –
2 | C[C@H]1[C@H](N)CN1c1c(F)cc2c(=O)c3c(=O)[nH]sc3n(C3CC3)c2c1F | 0.03 (≈ 0.0793 µM) | 0.12 (≈ 0.317 µM) | 0.06 (≈ 0.159 µM) | 0.12 (≈ 0.317 µM) | 1 (≈ 2.64 µM) | 0.06 (≈ 0.159 µM) | 0.12 (≈ 0.317 µM) | 0.12 (≈ 0.317 µM) | 0.25 (≈ 0.661 µM) | 0.03 (≈ 0.0793 µM) | 0.06 (≈ 0.159 µM) | 0.1134 | – | – | – | – | – | –
3 | NC1CN(c2c(F)cc3c(=O)c(C(=O)O)cn(C4CC4)c3c2Cl)C1 | – | – | – | – | – | – | – | – | – | – | – | -0.0264 | – | – | 5.96 | – | – | –
4 | CCn1cc(C(=O)O)c(=O)c2cc(F)c(N3C[C@@H](N)[C@@H]3C)nc21 | 0.12 (≈ 0.375 µM) | 0.5 (≈ 1.56 µM) | 0.5 (≈ 1.56 µM) | 0.25 (≈ 0.78 µM) | 2 (≈ 6.24 µM) | 0.25 (≈ 0.78 µM) | 0.5 (≈ 1.56 µM) | 0.5 (≈ 1.56 µM) | 2 (≈ 6.24 µM) | 0.12 (≈ 0.375 µM) | 0.12 (≈ 0.375 µM) | -0.1061 | – | – | – | – | – | –
5 | C[C@H]1[C@H](N)CN1c1c(F)cc2c(=O)c(C(=O)O)cn3c2c1SCC3 | 0.25 (≈ 0.716 µM) | 0.5 (≈ 1.43 µM) | 1 (≈ 2.86 µM) | 0.5 (≈ 1.43 µM) | 2 (≈ 5.72 µM) | 0.25 (≈ 0.716 µM) | 1 (≈ 2.86 µM) | 1 (≈ 2.86 µM) | 8 (≈ 22.9 µM) | 0.25 (≈ 0.716 µM) | 0.25 (≈ 0.716 µM) | -0.1195 | – | – | – | – | – | –
6 | C[C@H]1[C@H](N)CN1c1cc2c(cc1F)c(=O)c(C(=O)O)cn2CCF | 0.12 (≈ 0.356 µM) | 1 (≈ 2.96 µM) | 1 (≈ 2.96 µM) | 0.25 (≈ 0.741 µM) | 2 (≈ 5.93 µM) | 0.12 (≈ 0.356 µM) | 1 (≈ 2.96 µM) | 1 (≈ 2.96 µM) | 2 (≈ 5.93 µM) | 0.12 (≈ 0.356 µM) | 0.25 (≈ 0.741 µM) | -0.1459 | – | – | – | – | – | –
7 | C[C@H]1[C@H](N)CN1c1nc2c(cc1F)c(=O)c(C(=O)O)cn2-c1ccc(F)cc1 | 0.06 (≈ 0.155 µM) | 0.25 (≈ 0.647 µM) | 0.25 (≈ 0.647 µM) | 0.12 (≈ 0.311 µM) | 2 (≈ 5.18 µM) | 0.25 (≈ 0.647 µM) | 0.25 (≈ 0.647 µM) | 2 (≈ 5.18 µM) | 4 (≈ 10.4 µM) | 0.12 (≈ 0.311 µM) | 0.06 (≈ 0.155 µM) | 0.0681 | – | – | – | 3.1 | > 400 | 11.9

Continued, in another order:

Row | MIC (Klebsiella pneumoniae) [µg/mL] | MIC [1] [µg/mL] | MIC (Bacillus cereus) [µg/mL] | MIC (Escherichia coli) [µg/mL] | MIC (Pseudomonas aeruginosa) [µg/mL] | MIC (Morganella morganii) [µg/mL] | MIC (Staphylococcus aureus) [µg/mL] | MIC (Proteus vulgaris) [µg/mL] | MIC (Enterococcus faecalis) [µg/mL] | MIC (Enterobacter cloacae) [µg/mL] | MIC (Bacillus subtilis) [µg/mL] | Log k' [2] | solubility [3] [µg/mL] | AUC [4] [ng·h/mL] | pKa [5] | SMILES | ED50 (Mus musculus [6]) [mg/kg] | ED50 (Mus musculus [7]) [mg/kg] | ED50 (Mus musculus [8]) [mg/kg]
8 | 0.015 (≈ 0.0428 µM) | 0.25 (≈ 0.714 µM) | 0.25 (≈ 0.714 µM) | 0.5 (≈ 1.43 µM) | 8 (≈ 22.8 µM) | 0.5 (≈ 1.43 µM) | 0.25 (≈ 0.714 µM) | 0.25 (≈ 0.714 µM) | 2 (≈ 5.71 µM) | 0.25 (≈ 0.714 µM) | 0.015 (≈ 0.0428 µM) | 0.462 | – | – | – | C[C@H]1[C@@H](O)CN1c1c(F)cc2c(=O)c(C(=O)O)cn(C3CC3)c2c1F | – | – | –
9 | 0.03 (≈ 0.0826 µM) | 0.12 (≈ 0.33 µM) | 0.25 (≈ 0.688 µM) | 0.12 (≈ 0.33 µM) | 2 (≈ 5.5 µM) | 0.12 (≈ 0.33 µM) | 0.25 (≈ 0.688 µM) | 0.5 (≈ 1.38 µM) | 1 (≈ 2.75 µM) | 0.06 (≈ 0.165 µM) | 0.06 (≈ 0.165 µM) | 0.1312 | 3.3 (≈ 9.08 µM) | 20600 | – | C[C@H]1N(c2c(F)cc3c(=O)c(C(=O)O)cn(C4CC4)c3c2F)C[C@]1(C)N | – | – | –
10 | 0.015 (≈ 0.0412 µM) | 0.12 (≈ 0.329 µM) | 0.12 (≈ 0.329 µM) | 1 (≈ 2.74 µM) | 2 (≈ 5.49 µM) | 0.5 (≈ 1.37 µM) | 0.12 (≈ 0.329 µM) | 0.25 (≈ 0.686 µM) | 0.5 (≈ 1.37 µM) | 0.5 (≈ 1.37 µM) | 0.015 (≈ 0.0412 µM) | 0.6899 | – | – | – | C[C@H]1N(c2c(F)cc3c(=O)c(C(=O)O)cn(C4CC4)c3c2F)C[C@]1(C)O | – | – | –
11 | 0.015 (≈ 0.0451 µM) | 0.06 (≈ 0.181 µM) | 0.06 (≈ 0.181 µM) | 0.25 (≈ 0.752 µM) | 2 (≈ 6.02 µM) | 0.25 (≈ 0.752 µM) | 0.12 (≈ 0.361 µM) | 0.06 (≈ 0.181 µM) | 2 (≈ 6.02 µM) | 0.12 (≈ 0.361 µM) | 0.015 (≈ 0.0451 µM) | 0.407 | – | – | – | C[C@@H]1[C@@H](O)CN1c1cc2c(cc1F)c(=O)c(C(=O)O)cn2C1CC1 | – | – | –
12 | 0.015 (≈ 0.0434 µM) | 0.25 (≈ 0.724 µM) | 0.25 (≈ 0.724 µM) | 0.12 (≈ 0.347 µM) | 2 (≈ 5.79 µM) | 0.25 (≈ 0.724 µM) | 0.25 (≈ 0.724 µM) | 0.25 (≈ 0.724 µM) | 4 (≈ 11.6 µM) | 0.12 (≈ 0.347 µM) | 0.015 (≈ 0.0434 µM) | 0.1708 | 42.2 (≈ 122 µM) | 3600 | – | CC[C@H]1[C@@H](N)CN1c1cc2c(cc1F)c(=O)c(C(=O)O)cn2C1CC1 | – | – | –
